Reference: paper PMC8114186 (ChemMedChem, 2020)
Like-named read-outs stand apart in the source and are kept apart here. Marks after values point to notes of the source that are not given here. One block for each compound: values may come before it.

How the values were obtained:
NDM-1 = NDM-1 (Klebsiella pneumoniae, UniProt C7C422); assay: In vitro inhibition of NDM-1-catalyzed turnover of nitrocefin; format: biochemical
How it was run: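 Purified NDM-1 enzyme, identity and purity confirmed by ESI-MS. Test compound serially diluted in 50 mM HEPES, pH 7.2, and preincubated with 1 nM NDM-1 for 10 min at rt. Nitrocefin (20 µM) then added; absorbance at 492 nm followed over 30 min at rt. Slopes normalized to each compound's maximum slope, plotted against log concentration; IC50 and confidence intervals from curve fit.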

[1] = tested on: E. coli UTI89 expressing NDM-1; format: cell-based
[2] = tested on: E. coli MG1655 expressing NDM-1; format: cell-based
[3] = E. coli MG1655, 100 μM compound

NDM-1, sequence (C7C422 29-270, looked up, species assumed): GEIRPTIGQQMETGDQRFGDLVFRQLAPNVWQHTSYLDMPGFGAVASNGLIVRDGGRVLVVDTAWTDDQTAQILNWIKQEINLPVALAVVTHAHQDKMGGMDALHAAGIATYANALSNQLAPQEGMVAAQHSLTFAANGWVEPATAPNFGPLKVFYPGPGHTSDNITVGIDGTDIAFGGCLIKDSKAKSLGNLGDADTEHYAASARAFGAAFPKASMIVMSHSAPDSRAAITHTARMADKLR

Structure (SMILES): O=C(O)c1cccc2oc(-c3ccc4ccccc4c3O)nc12 [Compound 5, 2-(1-hydroxynaphthalen-2-yl)benzoxazole-4-carboxylic acid]
IC50 (NDM-1): 0.74 µM
Decrease of the MIC of meropenem ([1]; E. coli UTI89, 100 μM compound): at least 16 fold
Decrease of the MIC of meropenem [2, 3]: at least 16 fold

IC50 (NDM-1): 9.8 µM
Structure (SMILES): O=C(O)c1cccc2oc(-c3cc4ccccc4cc3O)nc12 [Compound 6, 2-(3-hydroxynaphthalen-2-yl)benzoxazole-4-carboxylic acid]

Structure (SMILES): O=C(O)c1cccc2oc(-c3c(O)ccc4ccccc34)nc12 [Compound 7, 2-(2-hydroxynaphthalen-1-yl)benzoxazole-4-carboxylic acid]
IC50 (NDM-1): 8.5 µM
Restoration of meropenem susceptibility ([1]; E. coli UTI89, 100 μM compound): failed to restore meropenem susceptibility
Meropenem MIC ([1]; E. coli UTI89, meropenem + 100 μM compound): 64 µg/mL
Restoration of meropenem susceptibility [2, 3]: failed to restore meropenem susceptibility
Meropenem MIC ([2]; E. coli MG1655, meropenem + 100 μM compound): 64 µg/mL

Structure (SMILES): O=C(O)c1cccc2oc(-c3ccc4ccc(OCc5ccccc5)cc4c3O)nc12 [Compound 8, 2-(7-benzyloxy-1-hydroxynaphthalen-2-yl)benzoxazole-4-carboxylic acid]
IC50 (NDM-1): 2.3 µM
Decrease of the MIC of meropenem ([1]; E. coli UTI89, 100 μM compound): at least 16 fold
Decrease of the MIC of meropenem [2, 3]: at least 16 fold

Structure (SMILES): O=C(O)c1cccc2oc(-c3ccc4cc(OCc5ccccc5)ccc4c3O)nc12 [Compound 9, 2-(6-benzyloxy-1-hydroxynaphthalen-2-yl)benzoxazole-4-carboxylic acid]
Reduction of the MIC of meropenem ([1]; E. coli UTI89, 25 μM compound): at least 4 fold
Decrease of the MIC of meropenem ([1]; E. coli UTI89, 100 μM compound): at least 16 fold
Antibacterial activity of compound on its own ([1]; E. coli UTI89, 200 μM, no meropenem): did not show any antibacterial activity
Meropenem MIC ([1]; E. coli UTI89, meropenem + 25 μM compound): 4–8^[a] μg/mL
Meropenem MIC ([1]; E. coli UTI89, meropenem + 50 μM compound): ≤0.5 µg/mL
Meropenem MIC ([1]; E. coli UTI89, meropenem + 200 μM compound): ≤0.5 µg/mL
Reduction of the MIC of meropenem ([2]; E. coli MG1655, 25 μM compound): at least 4 fold
Decrease of the MIC of meropenem [2, 3]: at least 16 fold
Antibacterial activity of compound on its own ([2]; E. coli MG1655, 200 μM, no meropenem): did not show any antibacterial activity
Meropenem MIC ([2]; E. coli MG1655, meropenem + 25 μM compound): 16 µg/mL
Meropenem MIC ([2]; E. coli MG1655, meropenem + 50 μM compound): 1–4^[a] μg/mL
Meropenem MIC ([2]; E. coli MG1655, meropenem + 200 μM compound): ≤0.5 µg/mL

IC50 (NDM-1): > 40 µM
Inhibitory activity against NDM-1 (in words) (NDM-1): lack of inhibitory activity
Structure (SMILES): O=C(O)c1cccc2oc(-c3ccc4c(OCc5ccccc5)cccc4c3O)nc12 [Compound 10, 2-(5-benzyloxy-1-hydroxynaphthalen-2-yl)benzoxazole-4-carboxylic acid]

Structure (SMILES): C[C@@H](O)[C@H]1C(=O)N2C(C(=O)O)=C(S[C@@H]3CN[C@H](C(=O)N(C)C)C3)[C@H](C)[C@H]12 [Meropenem, reference compound]
Meropenem MIC ([1]; E. coli UTI89, meropenem alone): >64 µg/mL
MIC ([1]; Escherichia coli, read-out: Meropenem MIC, E. coli UTI89, meropenem alone): ≥ 64 µg/mL
Meropenem MIC ([2]; E. coli MG1655, meropenem alone): 64 µg/mL
